The target in assay [1] is T1, Aldo-keto reductase family 1 member C1 (Homo sapiens) (UniProt Q04828).
T1 sequence (whole entry): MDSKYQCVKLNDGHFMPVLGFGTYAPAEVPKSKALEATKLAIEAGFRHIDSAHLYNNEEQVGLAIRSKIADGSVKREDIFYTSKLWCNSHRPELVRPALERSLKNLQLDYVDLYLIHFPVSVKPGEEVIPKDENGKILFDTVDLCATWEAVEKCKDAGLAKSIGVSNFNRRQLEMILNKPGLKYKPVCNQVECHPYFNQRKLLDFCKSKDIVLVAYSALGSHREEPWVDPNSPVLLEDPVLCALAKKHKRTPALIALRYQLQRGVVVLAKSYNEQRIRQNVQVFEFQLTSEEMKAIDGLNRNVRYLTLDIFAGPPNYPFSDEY
Description: Inhibition of human recombinant AKR1C1 expressed in Escherichia coli assessed as decrease in oxidation of 1-acenaphthenol substrate at 100 uM by spectrophotometric analysis. Put shortly:
(§1)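 Single-point screen at 100 μM compound. Recombinant enzyme oxidizes 1-acenaphthenol with 2.3 mM NAD⁺ in 100 mM phosphate buffer pH 9.0, 0.005% Triton X-114, 5% DMSO. AKR1C1: 30 μM substrate (Km), 0.3 μM enzyme. AKR1C2: 50 μM substrate (Km), 0.2 μM enzyme. NADH formation read at 340 nm from initial velocities. Result given as % inhibition.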

Assay [2] deals with T2, Aldo-keto reductase family 1 member C2 (Homo sapiens) (UniProt P52895).
T2 sequence (whole entry): T1 sequence (whole entry) with T38V, R47H, L54V, C87S, V151M, R170H, Q172L
As to the kind of experiment: Inhibition of recombinant AKR1C2 (unknown origin) assessed as decrease in oxidation of 1-acenaphthenol substrate at 100 uM by spectrophotometric analysis. Put shortly:
as §1

In assay [3] the target is T3, Aldo-keto reductase family 1 member C3 (Homo sapiens, UniProt P42330).
T3 sequence (P42330 whole entry): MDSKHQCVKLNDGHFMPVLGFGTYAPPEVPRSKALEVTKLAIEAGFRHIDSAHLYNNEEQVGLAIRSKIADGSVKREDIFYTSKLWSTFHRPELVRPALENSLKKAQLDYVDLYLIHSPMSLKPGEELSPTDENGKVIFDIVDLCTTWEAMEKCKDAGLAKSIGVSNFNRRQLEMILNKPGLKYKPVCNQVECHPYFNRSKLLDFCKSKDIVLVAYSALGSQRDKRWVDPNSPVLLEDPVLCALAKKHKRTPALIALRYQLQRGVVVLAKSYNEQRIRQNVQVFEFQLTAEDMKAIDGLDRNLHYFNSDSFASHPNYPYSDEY
As to the kind of experiment: Inhibition of recombinant AKR1C3 (unknown origin) assessed as decrease in oxidation of 1-acenaphthenol substrate by spectrophotometric analysis.

Assay [4] has as its target T4, Aldo-keto reductase family 1 member C2 (Homo sapiens, UniProt P52895).
T4 sequence (P52895 whole entry): T1 sequence (whole entry) with T38V, R47H, L54V, C87S, V151M, R170H, Q172L
Description: Inhibition of recombinant AKR1C2 (unknown origin) assessed as decrease in oxidation of 1-acenaphthenol substrate by spectrophotometric analysis. Put shortly:
(§2)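 IC50 measured for compounds giving over 50% inhibition at 100 μM. Assay uses 1-acenaphthenol oxidation with 2.3 mM NAD⁺ in pH 9.0 100 mM phosphate buffer with 0.005% Triton X-114 and 5% DMSO. AKR1C1 runs at 30 μM substrate and 0.3 μM enzyme; AKR1C2 at 50 μM substrate and 0.2 μM enzyme. Initial rates come from NADH at 340 nm. IC50 is read from log[inhibitor] versus % inhibition plots.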

Assay [5] deals with T5, Aldo-keto reductase family 1 member C1 (Homo sapiens, UniProt Q04828).
T5 sequence (Q04828 whole entry): T1 sequence (whole entry)
As to the kind of experiment: Inhibition of human recombinant AKR1C1 expressed in Escherichia coli assessed as decrease in oxidation of 1-acenaphthenol substrate by spectrophotometric analysis. Summed up: as §2

Positions count from the first letter of the chain named. The source made the active and inactive calls. The calls are words filed in the database; no cut-off is given here.

A word on the inhibition: it is the change of the read-out against control, counted positive when it falls. One may read the IC50 as the concentration that inhibits the measured activity by half.

`CS(=O)(=O)c1ccc(/C(=C\c2cccc(O)c2)C(=O)O)cc1`: the inhibition entry in assay [1] and in assay [2] was “inactive” in each case.
Turning to `COc1ccc(/C=C(/C(=O)O)c2cccc3ccccc23)cc1OC`, the inhibition is 29.4% in assay [1] and 77.8% in assay [2]. The IC50 in assay [3] came to 128 µM; in assay [4] it was 24.2 µM.
For `COc1ccc(/C=C(/C(=O)O)c2ccc3ccccc3c2)cc1OC`, the inhibition in assay [1] was 9.7%; in assay [2], 39.6%. In addition, the IC50 in assay [3] turned out to be 38.7 µM.
For `CS(=O)(=O)c1ccc(/C(=C\c2ccc(F)cc2)C(=O)O)cc1` the same measures were 21%, 9.2% and 43.1 µM.
`CS(=O)(=O)c1ccc(/C=C(/C(=O)O)c2ccc3c(c2)OCO3)cc1`: the inhibition in assay [1] came to 45.2%; in assay [2], 24.2%.
Regarding `CS(=O)(=O)c1ccc(/C(=C\c2cccc(Cl)c2)C(=O)O)cc1`, the inhibition worked out at 44.5% in assay [1] and 43% in assay [2]. Also, the half-maximal inhibitory concentration (IC50) in assay [3] came to 16.8 µM.
For the compound `CS(=O)(=O)c1ccc(/C(=C\c2ccccc2)C(=O)O)cc1`, the inhibition in assay [1] turned out to be 26.3%; in assay [2], 27.3%. Also, the IC50 in assay [3] came out at 69.8 µM.
Regarding `CCc1ccc(/C=C(/C(=O)O)c2ccc(S(C)(=O)=O)cc2)cc1`, the inhibition entry in assay [1] and in assay [2] was “inactive” throughout. Further, the IC50 in assay [3] turned out to be 13.6 µM.
Take `CS(=O)(=O)c1ccc(/C=C(/C(=O)O)c2ccccc2)cc1`: the half-maximal inhibitory concentration (IC50) was 30.8 µM in assay [5], 139 µM in assay [3] and 34.4 µM in assay [4]. For the same compound, the inhibition in assay [1] is 77.6%; in assay [2], 61.4%.
Consider `CSc1ccc(/C=C(/C(=O)O)c2cccc(Cl)c2)cc1`, for which the IC50 in assay [5] came to 19.1 µM; in assay [3] it was 17 µM; in assay [4], 20.8 µM. The inhibition was 81.7% in assay [1] and 78.3% in assay [2].
`COc1ccc(/C=C(/C(=O)O)c2cc(OC)c(OC)c(OC)c2)cc1OC`: the results for the inhibition in assay [1] and in assay [2] were 6.1% and 0.6%, respectively.
Take `COc1cc(/C(=C\c2cccc3ccccc23)C(=O)O)cc(OC)c1OC`: the inhibition in assay [1] came out at 6.4%; in assay [2], 13.8%.
As to `COc1ccc(/C=C(/C(=O)O)c2cc(OC)c(OC)c(OC)c2)cc1`, the inhibition in assay [1] was 15.1%; in assay [2] it was 4.3%.
As for `CS(=O)(=O)c1ccc(/C=C(/C(=O)O)c2ccc(S(C)(=O)=O)cc2)cc1`, the inhibition entry in assay [1] and in assay [2] was “inactive” in each case. Moreover, the IC50 in assay [3] was found to be 51 µM.
As to `CSc1ccc(/C=C(/C(=O)O)c2ccccc2)cc1`, the half-inhibitory concentration (IC50) worked out at 12.3 µM in assay [5], 30.2 µM in assay [3] and 41.2 µM in assay [4]. Moreover, the inhibition in assay [1] was found to be 87%; in assay [2] it was 59.1%.
`CSc1ccc(-c2ccc(/C=C(/C(=O)O)c3ccc(S(C)(=O)=O)cc3)cc2)cc1`: the inhibition in assay [1] worked out at 64.7%; in assay [2] it was 57.4%.
For `COc1ccc(/C=C(/C(=O)O)c2cc(OC)c(OC)c(OC)c2)cc1OC(C)=O` the same measures were 8% and 3.2%.
For `CS(=O)(=O)c1ccc(/C=C(/C(=O)O)c2ccc(F)cc2)cc1`, the IC50 is 23.3 µM in assay [5] and 44.6 µM in assay [4]. Besides, the inhibition was 86.1% in assay [1] and 69.7% in assay [2].
For `CC(=O)NS(=O)(=O)c1ccc(/C=C(/C(=O)O)c2ccccc2)cc1`, in that order: 8.7 µM, 25.2 µM, 97.8% and 87.3%.
Turning to `COc1cc(/C(=C\c2cccc(F)c2)C(=O)O)cc(OC)c1OC`, the inhibition is 7.8% in assay [1] and 55.9% in assay [2]. The IC50 in assay [4] came out at 77 µM.
For the compound `CC(=O)O[C@]1(C(C)=O)CC[C@H]2[C@@H]3C[C@H](C)C4=CC(=O)CC[C@]4(C)[C@H]3CC[C@@]21C` [MEDROXYPROGESTERONE ACETATE], the IC50 in assay [5] amounted to 1.8 µM; in assay [3] it was 0.3 µM; in assay [4], 4.1 µM.
On to `CS(=O)(=O)c1ccc(/C(=C\c2ccc(C(F)(F)F)cc2)C(=O)O)cc1`, for which the inhibition in assay [1] was found to be 3.5%; in assay [2], 18.4%. The IC50 in assay [3] was 23.3 µM.
For `CS(=O)(=O)c1ccc(/C(=C\c2ccc(Br)cc2)C(=O)O)cc1`, in that order: 28.7%, 19.2% and 4.9 µM.
For `CS(=O)(=O)c1ccc(/C(=C\c2cccc(F)c2)C(=O)O)cc1`, in that order: 15.4%, 27% and 38.9 µM.
As to `CC(=O)NS(=O)(=O)c1ccc(/C=C(/C(=O)O)c2ccc(S(C)(=O)=O)cc2)cc1`, the inhibition in assay [1] was determined as 5.9%; in assay [2] it was 10.6%.
Turning to `COc1ccc(/C=C(/C(=O)O)c2cc(OC)c(OC)c(OC)c2)cc1O`, the inhibition amounted to 14.4% in assay [1] and 20.6% in assay [2]. The IC50 in assay [3] worked out at 121 µM.
On to `COc1ccc(/C=C(/C(=O)O)c2ccc(S(C)(=O)=O)cc2)cc1`, for which the inhibition entry in assay [1] and in assay [2] was “inactive” each time. For the same compound, in assay [3], the IC50 was found to be 36.9 µM.
Take `CSc1ccc(/C=C(/C(=O)O)c2ccc(S(C)(=O)=O)cc2)cc1`: the inhibition in assay [1] stood at 43.8%; in assay [2], 14.4%. In addition, the IC50 in assay [3] amounted to 5.8 µM.
For the compound `O=C(O)/C(=C/c1ccccc1)c1ccccc1`, the IC50 in assay [5] turned out to be 7.9 µM. Moreover, the inhibition in assay [1] is 90.1%; in assay [2] it was 47.5%.
Take `COc1ccc(/C=C(/C(=O)O)c2cc(OC)c(OC)c(OC)c2)cc1F`: the inhibition in assay [1] is -5.2%; in assay [2] it was 9.9%.
Regarding `CS(=O)(=O)c1ccc(/C(=C\c2cccc(Br)c2)C(=O)O)cc1`, the inhibition was determined as 34.8% in assay [1] and 58.3% in assay [2]. The figures for the half-inhibitory concentration (IC50) in assay [3] and in assay [4] were 13.6 µM and 74.3 µM, respectively.
Turning to `Cc1ccc(/C=C(/C(=O)O)c2ccc(S(C)(=O)=O)cc2)cc1`, the inhibition result in assay [1] is “inactive”. In assay [3], the IC50 was determined as 13.4 µM. Further, in assay [2], the inhibition was determined as 1.1%.
For `CS(=O)(=O)c1ccc(/C(=C\c2ccc(O)c(O)c2)C(=O)O)cc1`, in that order: 46.5%, 33.1 µM and 27.2%.
For the compound `CS(=O)(=O)c1ccc(/C(=C\c2ccc(O)cc2)C(=O)O)cc1`, the inhibition entry in assay [1] and in assay [2] was “inactive” throughout.
Consider `COc1cc(/C(=C\c2cccc(OC(C)=O)c2)C(=O)O)cc(OC)c1OC`, for which the inhibition in assay [1] was determined as 40%; in assay [2], 27%.
In the case of `CS(=O)(=O)c1ccc(/C(=C\c2ccc(Cl)cc2)C(=O)O)cc1`, the inhibition turned out to be 34.7% in assay [1] and 24.3% in assay [2]. Also, the IC50 in assay [3] was determined as 10.8 µM.
`COc1cc(/C=C(/C(=O)O)c2ccc(S(C)(=O)=O)cc2)cc(OC)c1OC`: the inhibition result in assay [1] and in assay [2] was “inactive” in each case.
On to `COc1cc(/C(=C\c2ccc3ccccc3c2)C(=O)O)cc(OC)c1OC`, for which the inhibition in assay [1] is 9.6%; in assay [2], 15.9%.
As for `CS(=O)(=O)c1ccc(/C=C(/C(=O)O)c2ccc(Cl)cc2)cc1`, the IC50 in assay [5] was found to be 15.7 µM; in assay [3], 86.6 µM; in assay [4] it was 26.9 µM. Besides, the inhibition came to 89.6% in assay [1] and 63.4% in assay [2].

Source of the values: ChEMBL document CHEMBL2331309, “2,3-Diarylpropenoic acids as selective non-steroidal inhibitors of type-5 17β-hydroxysteroid dehydrogenase (AKR1C3)” (Eur J Med Chem, 2013).
